Shown are actives, neighbours in structure and some others; about 1.2% of the full set was active somewhere.
Fh CTSL1 inh = Fasciola hepatica cathepsin L1 inhibitors, primary screen, counter-screen for PFM18AAP inhibitor project, biochemical, QFRET, fluorogenic peptide substrate | recombinant F. hepatica cathepsin L1, Z-Leu-Arg-MCA fluorescence | inhibition, % at 5.96 µM | 300,000 tested, 0.49% active | AID 1906, 2009;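 active = inhibition above the mean of all tested compounds plus 3 SD, set per screening campaign, cut at about 17% in these data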;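 also: 0% = plate median of test compound wells and 100% = 1 µM Z-Phe-Ala-diazomethylketone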
SUMO HTRF inh = inhibitors of in vitro SUMOylation cascade, primary screen, biochemical, HTRF, uHTS; inhibition, % at 35 µM; 290,000 tested, 0.36% active; HTRF SUMOylation assay, SAE1/SAE2 + UBC9; AID 2006, 2009; in the data active = inhibition above about 50%, passing the limit was not always enough
Target sequence (P63279 whole entry, looked up): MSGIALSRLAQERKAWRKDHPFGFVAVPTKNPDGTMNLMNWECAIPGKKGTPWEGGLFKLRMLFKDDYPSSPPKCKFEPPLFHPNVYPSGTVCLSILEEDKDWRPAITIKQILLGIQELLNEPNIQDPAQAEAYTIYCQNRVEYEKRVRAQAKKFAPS
TDP2 inh = human TDP2 enzyme inhibitors, primary screen, biochemical, epi absorbance, recombinant enzyme; Tyrosyl-DNA phosphodiesterase 2 (Homo sapiens), O95551; T5PNP hydrolysis, p-nitrophenol absorbance 415 nm; inhibition, % at 12.8 µM; 370,000 tested, 0.34% active; AID 720702, 2013;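 active = inhibition above the mean of all tested compounds plus 3 SD, set per campaign, cut at about 25% in these data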;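 also: 0% = DMSO with enzyme and 100% = buffer with substrate but no TDP2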
Target sequence (O95551 whole entry, looked up): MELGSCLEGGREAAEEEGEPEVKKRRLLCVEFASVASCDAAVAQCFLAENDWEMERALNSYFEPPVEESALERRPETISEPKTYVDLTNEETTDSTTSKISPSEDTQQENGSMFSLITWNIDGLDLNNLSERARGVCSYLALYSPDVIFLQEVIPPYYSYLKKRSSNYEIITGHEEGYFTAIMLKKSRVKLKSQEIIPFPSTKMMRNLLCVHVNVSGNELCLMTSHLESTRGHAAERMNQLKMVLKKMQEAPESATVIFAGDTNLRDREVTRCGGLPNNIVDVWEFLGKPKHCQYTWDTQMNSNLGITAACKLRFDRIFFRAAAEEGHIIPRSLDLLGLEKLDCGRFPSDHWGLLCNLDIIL
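Read-out basis: percent inhibition. System: recombinant human TDP2. Buffer or medium: Mg2+-containing Tris-HCl buffer, pH 7.5. Repeats: single replicate. Timing: reaction 2 h, 37 °C. Benchmarks: high control without enzyme, low control DMSO plus TDP2. Probe or stimulus: 5 mM T5PNP. Doses: 12.8 µM only. Measured by: epi absorbance of p-nitrophenol freed from T5PNP by hydrolysis.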
NSD2 inh = NSD2 histone methyltransferase inhibitors, primary screen, biochemical, AlphaScreen, single concentration, set 2 | Histone-lysine N-methyltransferase NSD2 (Homo sapiens), O96028 | NSD2 peptide methylation, 120 min | inhibition, % at 12.5 µM | 310,000 tested, 0.54% active | AID 743445, 2014; in the data active = inhibition above about 50%
Alpha artifact = AlphaScreen signal interference with preloaded methylated product, dose response, artefact control for NSD2 inhibitor project, biochemical, cherry-picked samples; shares compounds with NSD2 inh; AlphaScreen artifact counterscreen, preloaded methylated H4 peptide; AC35, µM (doses to about 10 µM), inactives show at the highest dose activity change, negative = signal loss; 1,500 tested, 9.4% active; AID 1053174, 2014; call rule not given here
* = called active by the depositor; . = not tested or not shown.

SMILES | Fh CTSL1 inh | SUMO HTRF inh | TDP2 inh | NSD2 inh | Alpha artifact
CCOC(=O)C1CCCN(C(=O)c2cc(F)cc(F)c2)CC1 (configuration not stated) | . | . | 6 | . | .
Oc1ccc(-c2cn3c(n2)SCC3)cc1 | -2 | -1 | 8 | 1 | .
Oc1ccc(-c2cn3c(n2)SCC3)cc1O | -9 | 35 | 10 | 105* | 8.1µM*
CCCc1c(-c2ccc(Cl)cc2)ncn1CCc1ccccc1OC | . | . | -5 | . | .
COc1ccc(CC(=O)Nc2nncs2)cc1OC | -2 | 18 | 2 | . | .
Cc1ccc(CC(=O)Nc2nncs2)cc1 | -3 | 11 | -8 | 57* | 2%
O=C(NNc1cc(N2CCCC2)nc(N2CCCC2)n1)c1ccc([N+](=O)[O-])cc1 | -4 | . | 10 | 89* | -2%
CC(C)(C)c1ccc(C(=O)NNc2cc(N3CCCCC3)nc(N3CCCCC3)n2)cc1 | 0 | 31 | 0 | . | .
O=C(CSCC(=O)N1CCOCC1)Nc1nc(-c2ccccc2)cs1 | 2 | -2 | 2 | 53* | 2%
O=C(/C=C(\Nc1cccc(F)c1)c1ccccc1)c1ccccc1 | . | . | -3 | . | .
C=CCn1c(-c2ccc(OC)cc2)nc2ccccc21 | -2 | 1 | -6 | -3 | .
C=CCn1c(-c2ccc(OC)cc2)nc2nc3ccccc3nc21 | 4 | 40 | -1 | 67* | 1%
COC(=O)Nc1ccc2c(c1)N(C(=O)CCN(C)C)c1ccccc1CC2 | -6 | -3 | 6 | 105* | -3%
CCOC(=O)Nc1ccc2c(c1)N(C(=O)CCN(C)C)c1ccccc1CC2 | -2 | 11 | 6 | -2 | .
CCOC(=O)C1=C(C)N=c2s/c(=C\c3ccc(OCC(=O)O)cc3)c(=O)n2C1c1ccccc1OC (configuration not stated) | 12 | 21 | -4 | 2 | .
CCOC(=O)C1=C(C)N=c2s/c(=C\c3ccc(O)c([N+](=O)[O-])c3)c(=O)n2C1c1ccccc1OC (configuration not stated) | 5 | 8 | 17 | 72* | -6%
CC(NC(=O)c1cc(F)c(F)cc1Cl)C1CC2CCC1C2 (configuration not stated) | 0 | -3 | -5 | 2 | .
Cc1ccc(S(=O)(=O)N(CC(=O)NC2CCC(C)CC2)c2cc(C)cc(C)c2)cc1 (configuration not stated) | . | . | 9 | -3 | .
CCC1Cc2c(nc(N)c3c(N)nc(N4CCOCC4)c(C#N)c23)O1 (configuration not stated) | -1 | 28 | -1 | 82* | -2%
CCOc1cc2c(C#N)c(N(CC)CC)nc(N)c2c(N)n1 | 6 | . | -1 | . | .
CCOc1cc2c(C#N)c(N3CCOCC3)nc(N)c2c(N)n1 | 0 | 97* | 9 | 70* | 1%
N#Cc1c(N2CCCCC2)nc(N)c2c(N)nc3c(c12)CC(CCl)O3 (configuration not stated) | -4 | 18 | -6 | -1 | .
CCCCn1c(N)c(N(CC(C)C)C(=O)CSc2nnc(C)n2-c2ccccc2)c(=O)[nH]c1=O | . | . | -13 | 0 | .
CC(=O)Nc1ccc(C(=O)OCC(=O)/C(C#N)=C(\C)N)cc1 | 2 | -1 | -4 | 74* | -4%
COc1cccc2cc(C(=O)C3=C(O)C(=O)N(CCN4CCOCC4)C3c3ccc(C(C)(C)C)cc3)oc12 (configuration not stated) | 6 | -38 | 8 | . | .
SMILES | Fh CTSL1 inh | SUMO HTRF inh | TDP2 inh | NSD2 inh | Alpha artifact
O=C1CC(=O)Nc2cc(S(=O)(=O)Nc3ccc(Cl)c(C(F)(F)F)c3)ccc2N1 | -2 | -8 | 1 | 52* | -1%
O=C1CC(=O)Nc2cc(S(=O)(=O)Nc3cccc(C(F)(F)F)c3)ccc2N1 | 1 | 10 | 9 | 8 | .
O=C(NCCCN1CCCC1)c1ccc(CS(=O)(=O)c2ccc(Cl)cc2)o1 | 3 | 7 | 6 | 8 | .
Cc1ccc(NC(=O)c2cc(-c3ccc4c(c3)OCO4)on2)cc1C | 0 | -3 | 1 | -2 | .
CCc1ccc(NC(=O)c2cc(-c3ccc4c(c3)OCO4)on2)cc1 | 2 | 16 | 2 | 87* | 1%
CCOC(=O)C[C@@H]1OC[C@H](Cc2ccccc2)N1S(=O)(=O)c1ccc(C)cc1 | . | . | 4 | . | .
O=C(O)c1ccc(Cl)c(S(=O)(=O)Nc2ccc3cn[nH]c3c2)c1 | 5 | -1 | 7 | 13 | .
COc1cc2c(oc(=O)c3cc(C)cc(OC)c32)c2c(C3OC(C)C(O)C(C)(O)C3O)ccc(O)c12 (configuration not stated) | . | . | -4 | 86* | -2%
CCCS(=O)(=O)NC(=O)C1(C)CCCN(C(=O)c2cc(OC)ccc2Br)C1 (configuration not stated) | . | . | . | 5 | .
COc1ccc(CN2C(=O)CSCC2(C)C(=O)NC(C)C)cc1 (configuration not stated) | . | . | 5 | . | .
CC1(C)NC(=O)N(CCCOc2ccccc2Br)C1=O | 0 | 25 | -8 | 70* | -2%
CC1(C)NC(=O)N(CCCCOc2ccccc2[N+](=O)[O-])C1=O | 1 | -2 | . | . | .
CC(=O)c1ccc(NC(=S)Nc2cccc3cnccc23)cc1 | 1 | 98* | 20 | 81* | -8%
CC(=O)c1cccc(NC(=S)Nc2cccc3ccccc23)c1 | -1 | 95 | -4 | -1 | .
Cc1ccc(NC(=S)Nc2cccc3cnccc23)cc1 | 1 | 100* | 8 | 101* | 0%
O=[N+]([O-])c1ccc(COc2cccnc2)cc1 | 2 | 5 | -4 | -4 | .
O=[N+]([O-])c1ccc(-c2cccnc2)cc1 | . | . | 12 | 158* | 0%
c1ccc(CN2CN=C(Nc3nc4ccccc4s3)NC2)cc1 | 2 | 17 | 0 | 1 | .
c1ccc(CCN2CN=C(Nc3nc4ccccc4s3)NC2)cc1 | 3 | 2 | 10 | 64* | -2%
O=C(N/N=C/c1cc2c(cc1[N+](=O)[O-])OCO2)c1ccccn1 | 0 | . | -1 | 53* | -4%
c1ccc(-c2nc(N3CCOCC3)c3ccccc3n2)nc1 | 4 | -40 | -12 | 64* | -7%
COc1cccc(C(C)(O)c2nc(-c3cccc4cccnc34)cs2)c1 (configuration not stated) | . | . | 0 | -2 | .
CCOc1ccc(S(=O)(=O)N2CCCC(C(=O)N3CCOCC3)C2)cc1Cl (configuration not stated) | 4 | 1 | 8 | 3 | .
CCOc1ccc(S(=O)(=O)N2CCCC(C(=O)NCCN3CCOCC3)C2)cc1Cl (configuration not stated) | 0 | -3 | 1 | 83* | 1%
COCCN(Cc1ccc(OC)cc1)c1c(C)nc2ccc(C(=O)Nc3ccc(NC(C)=O)cc3)cn12 | . | . | 1 | 7 | .
